Measurements published in ChEMBL document CHEMBL1151910, “Synthesis and antirhinovirus activity of new 3-benzyl chromene and chroman derivatives” (Bioorg Med Chem, 2009).

Legend:
[1] = Cytotoxicity against human HeLa Ohio cells after 3 days by XTT assay; assay type: cell-based; settings: read-out: TC50
rhinovirus B14 [2] = experiment: Antiviral activity against HRV 14 infected in human HeLa Ohio cells assessed as reduction in viral plaque formation after 3 days by neutral red uptake assay; assay type: functional, organism-based
Outline: (§1)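 HeLa (Ohio) monolayers were infected with enough virus for about 100 plaques per well, adsorbed 1 h at 33 °C, then overlaid with plaque medium with or without fourfold drug dilutions. After 3 days at 33 °C, cells were stained with neutral red (0.2 mg/mL in PBS pH 7.4) and plaques counted. IC50 was read from a plot of % plaque reduction vs log dose against mock-treated control.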

rhinovirus A1B [3] = experiment: Antiviral activity against HRV 1B infected in human HeLa Ohio cells assessed as reduction in viral plaque formation at maximum non-cytotoxic concentration after 3 days by neutral red uptake assay; assay type: functional, Human rhinovirus 1B
Outline: (§2)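 Plaque reduction on HeLa (Ohio) monolayers, with dosing starting from the maximum non-cytotoxic concentration. Virus was adsorbed 1 h at 33 °C, then cells got plaque overlay with fourfold drug dilutions, 3 days at 33 °C, and neutral red staining. Values are % plaque reduction at that concentration vs mock-treated control.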

[4] = Cytotoxicity against human HeLa Ohio cells assessed as maximal non-cytotoxic concentration after 3 days by XTT assay; assay type: cell-based; settings: read-out: MNCC
rhinovirus B14 [5] = experiment: Antiviral activity against HRV 14 infected in human HeLa Ohio cells assessed as reduction in viral plaque formation at maximum non-cytotoxic concentration after 3 days by neutral red uptake assay; assay type: functional; outline: as §2
[6] = Therapeutic index, ratio of TC50 for human HeLa Ohio cells to IC50 for HRV1B infected in human HeLa Ohio cells; assay type: cell-based; settings: read-out: TI
rhinovirus A1B [7] = experiment: Antiviral activity against HRV 1B infected in human HeLa Ohio cells assessed as reduction in viral plaque formation after 3 days by neutral red uptake assay; assay type: functional, organism-based, Human rhinovirus 1B; settings: Rhinovirus A, 72 h; outline: as §1

Compound: O[C@H]1c2ccccc2OC[C@H]1Cc1ccccc1 (relative stereo)
- CC50 at 72 h [1]: 150 µM
- IC50 (rhinovirus B14 [2]; Rhinovirus B, HeLa, 72 h): > 25 µM
- inhibition (INH) (rhinovirus A1B [3]): 50%
- MNTC at 72 h [4]: 25 µM
- inhibition (INH) (rhinovirus B14 [5]): 15.9%
- selectivity ratio [6]: 43
- IC50 (rhinovirus A1B [7]): 3.49 µM

Compound: C(=C1/COc2ccccc2C1)/c1ccccc1
- MNTC at 72 h [4]: 25 µM

Compound: O[C@H]1c2ccccc2OC[C@@H]1Cc1ccccc1 (relative stereo)
- CC50 at 72 h [1]: > 200 µM
- IC50 (rhinovirus B14 [2]; hela): Not Active
- inhibition (INH) (rhinovirus A1B [3]): 50%
- MNTC at 72 h [4]: 25 µM
- selectivity ratio [6]: > 55.7
- IC50 (rhinovirus A1B [7]): 3.59 µM

Compound: O[C@H]1c2cc(Cl)ccc2OC[C@H]1Cc1ccc(Cl)cc1 (relative stereo)
- MNTC at 72 h [4]: 25 µM

Compound: Clc1ccc(C2CCc3cc(Cl)ccc3O2)cc1 (stereo unspecified)
- MNTC at 72 h [4]: 25 µM

Compound: c1ccc(CC2COc3ccccc3C2)cc1 (stereo unspecified)
- MNTC at 72 h [4]: 25 µM

Compound: Clc1ccc2c(c1)CC(Cc1ccccc1)CO2 (stereo unspecified)
- MNTC at 72 h [4]: 25 µM

Compound: C1=C(Cc2ccccc2)COc2ccccc21
- MNTC at 72 h [4]: 25 µM

Compound: O[C@H]1c2ccccc2OC[C@H]1Cc1ccc(Cl)cc1 (relative stereo)
- MNTC at 72 h [4]: 12.5 µM

Compound: Clc1ccc2c(c1)C/C(=C/c1ccccc1)CO2
- MNTC at 72 h [4]: 25 µM
